Assay results as given in ChEMBL document CHEMBL3124905, “Isothiocoumarin-3-carboxylic acid derivatives: synthesis, anticancer and antitrypanosomal activity evaluation” (Eur J Med Chem, 2014).

How the values were obtained:
Type in all cases: functional
[1] = system: Trypanosoma brucei brucei; assay: Antitrypanosomal activity against bloodstream form of Trypanosoma brucei brucei strain 90-13 assessed as inhibition of parasite growth at 10 ug/ml after 72 hrs by resazurin reduction test; settings: strain 90-13, 72 h
Summary of the method: (§1)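 Trypanosoma brucei brucei 90-13 bloodstream forms, grown in HMI9 with 10% FCS at 37 °C under 5% CO2. Log-phase parasites were seeded at 10^5 cells/mL with or without inhibitor, with stocks prepared in DMSO. After 72 h, resazurin was added and fluorescence was read at 530/590 nm after a further 4 h. Percent growth inhibition was calculated versus drug-free parasites, with DMSO as control.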

[2] = system: Trypanosoma brucei brucei; assay: Antitrypanosomal activity against bloodstream form of Trypanosoma brucei brucei strain 90-13 assessed as inhibition of parasite growth at 1 ug/ml after 72 hrs by resazurin reduction test; settings: strain 90-13, 72 h; summary of the method: as §1
SF-268 = assay: Anticancer activity against human SF268 cells assessed as cell growth at 100 uM after 48 hrs by SRB assay; settings: SF-268, 48 h, read-out: Activity
Summary of the method: (§2)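 NCI one-dose primary screen on a three-line panel (breast MCF7, lung NCI-H460, CNS SF-268). Cells were inoculated and preincubated 24–48 h, then exposed to a single concentration of 10−4 M for 48 h. The endpoint was sulforhodamine B protein staining, and results are expressed as percent growth relative to untreated control cells. Negative values denote cytotoxicity.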

NCI-H460 = assay: Anticancer activity against human NCI-H460 cells assessed as cell growth at 100 uM after 48 hrs by SRB assay; settings: NCI-H460, 48 h, read-out: Activity; summary of the method: as §2
MCF7 = assay: Anticancer activity against human MCF7 cells assessed as cell growth at 100 uM after 48 hrs by SRB assay; settings: MCF7, 48 h, read-out: Activity; summary of the method: as §2
SR = assay: Growth inhibition of human SR cells after 48 hrs by SRB assay
Summary of the method: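 NCI ~60-cell-line five-dose screen. Cells were preincubated 24-48 h, then given compound at 10-fold dilutions from 10^-4 to 10^-8 M with 48 h continuous exposure. SRB protein stain was read by absorbance at time zero, in untreated control and with drug. GI50 was derived from [(Ti-Tz)/(C-Tz)]x100=50, TGI from Ti=Tz, and LC50 from [(Ti-Tz)/Tz]x100=-50.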

Row | Compound | inhibition at 10 µg/mL [1] | inhibition at 1 µg/mL [2] | growth at 100 µM (SF-268) | growth at 100 µM (NCI-H460) | growth at 100 µM (MCF7) | GI50 (SR) | TGI (SR; read-out: pTGI (converted))
1 | O=C(Nc1cccc(C(F)(F)F)c1)c1cc2ccccc2c(=O)s1 | -7.12% | 5.78% | – | – | – | – | –
2 | O=C(O)CNC(=O)c1cc2ccccc2c(=O)s1 | 0.18% | 10.8% | – | – | – | – | –
3 | Cc1c(NC(=O)c2cc3ccccc3c(=O)s2)c(=O)n(-c2ccccc2)n1C | – | – | 106% | 52% | 107% | – | –
4 | COc1ccc2cc(C(=O)Nc3ccc(Cl)cc3)sc(=O)c2c1OC | 5.99% | 5.77% | 91% | 93% | 80% | – | –
5 | COc1ccc2cc(C(=O)Nc3ccccc3C(F)(F)F)sc(=O)c2c1OC | 2.91% | 6.86% | 107% | 90% | 99% | – | –
6 | COc1ccc2cc(C(=O)NCC(=O)O)sc(=O)c2c1OC | – | – | 112% | 109% | 109% | – | –
7 | O=C(O)c1cc2ccccc2c(=O)s1 | 0.05% | 16.8% | – | – | – | – | –
8 | COc1ccc2cc(C(=O)Nc3cc(C)on3)sc(=O)c2c1OC | 3.93% | 12.2% | 51% | 70% | 52% | – | –
9 | NS(=O)(=O)c1ccc(NC(=O)c2cc3ccccc3c(=O)s2)cc1 | – | – | – | – | – | 31.6 µM | > 100 µM
